pIC50: −log10 of the molar value.

One assay addresses T1, Methionine aminopeptidase (Escherichia coli K-12, UniProt P0AE18).
T1 sequence (P0AE18 whole entry): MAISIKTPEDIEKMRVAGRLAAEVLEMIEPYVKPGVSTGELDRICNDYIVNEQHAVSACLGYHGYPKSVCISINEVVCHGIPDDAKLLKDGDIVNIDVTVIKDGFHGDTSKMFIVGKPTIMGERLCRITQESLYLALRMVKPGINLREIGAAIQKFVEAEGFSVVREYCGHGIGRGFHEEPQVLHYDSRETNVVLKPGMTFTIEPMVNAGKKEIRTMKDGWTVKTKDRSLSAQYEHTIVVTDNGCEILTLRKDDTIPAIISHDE
Briefly: Inhibitory activity against Methionine aminopeptidase 1 from Escherichia coli. The method in brief: (§1)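 Co(II)-activated enzyme: preincubated 30 min in 25 mM HEPES pH 7.5, 150 mM KCl, 15 mM methionine, 500 μM CoCl2. Chromogenic assay in 50 mM MOPS pH 7.0 with 1 mM DTNB and 100 μM thiopeptolide Met-S-Gly-Phe-OH. Final enzyme was 150 nM for EcMetAP1 and 330 nM for ScMetAP1. Hydrolysis read at 412 nm for 60 s. IC50 from inhibitor dilutions, […].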
Turning to `O=C(Oc1cccnc1C(=O)Nc1nccs1)c1cccc(F)c1`, the pIC50 – broadly, the IC50 on a negative log10 scale, so that one unit is a factor of ten – is 6.02.

Turning to `CCC(=O)Nc1cccnc1C(=O)Nc1nccs1`, the negative-log IC50 (pIC50) was 6.59.

`CC(C)COC(=O)Nc1cccnc1C(=O)Nc1nccs1`: the pIC50 was 5.72.

Turning to `O=C(Nc1nccs1)c1ncccc1OC(=O)C1CCCCC1`, the pIC50 is 5.62.

Molecule `CCCC[C@@H](N)[C@H](O)C(=O)N[C@@H](C)C(=O)N[C@@H](CC(C)C)C(=O)OC` had a pIC50 of 4.64.

With `O=C(Oc1cccnc1C(=O)Nc1nccs1)c1ccc(F)c(Br)c1`, the pIC50 is 5.60.

`O=C(Oc1cccnc1C(=O)Nc1nccs1)c1ccccc1F`: the pIC50 was 6.08.

`O=C(Cc1ccccc1)Nc1cccnc1C(=O)Nc1nccs1` had a negative-log IC50 (pIC50) of 6.40.

The molecule `CC(C)=CCC(=O)Nc1cccnc1C(=O)Nc1nccs1` showed a pIC50 of 6.62.

Molecule `O=C(Cc1ccccc1)Oc1cccnc1C(=O)Nc1nccs1` showed a pIC50 of 6.27.

Take `CC(C)=CC(=O)Oc1cccnc1C(=O)Nc1nccs1`: the pIC50 was 5.59.

On to `O=C(Oc1cccnc1C(=O)Nc1nccs1)c1ccccc1I`, for which the pIC50 was 5.89.

As for `O=C(Nc1cccnc1C(=O)Nc1nccs1)c1ccc(F)cc1`, the pIC50 is 5.87.

With `CC(C)=CC(=O)Nc1cccnc1C(=O)Nc1nccs1`, the pIC50 was 6.66.

Take `O=C(Nc1nccs1)c1ncccc1O`: the negative logarithm of the IC50 (pIC50) is 5.73.

`CC(C)(C)C(=O)Nc1cccnc1C(=O)Nc1nccs1` had a pIC50 of 6.27.

Molecule `COc1ccccc1/C=C/C(=O)Oc1cccnc1C(=O)Nc1nccs1` showed a pIC50 of 5.68.

`COc1ccccc1C(=O)Oc1cccnc1C(=O)Nc1nccs1` showed a pIC50 of 5.77.

For the molecule `O=C(Nc1cccnc1C(=O)Nc1nccs1)c1cccc(F)c1`, the pIC50 was 6.15.

On to `C/C=C(\C)C(=O)Oc1cccnc1C(=O)Nc1nccs1`, for which the pIC50 was 5.36.

Consider `O=C(Nc1nccs1)c1ncccc1NC(=O)C1CCCCC1`, for which the pIC50 is 6.06.

As for `CC(C)=CCCC(=O)Nc1cccnc1C(=O)Nc1nccs1`, the pIC50 was 6.21.

A further assay concerns Escherichia coli. Briefly: Selectivity of inhibitory activity of Methionine aminopeptidase 1 from Escherichia coli to Methionine aminopeptidase 1 from Saccharomyces cerevisiae.
Regarding `O=C(Oc1cccnc1C(=O)Nc1nccs1)c1cccc(F)c1`, the Ratio is under 0.0095.

For the molecule `CCC(=O)Nc1cccnc1C(=O)Nc1nccs1`, the Ratio was 0.74.

With `CC(C)COC(=O)Nc1cccnc1C(=O)Nc1nccs1`, the Ratio was 0.036.

Regarding `O=C(Nc1nccs1)c1ncccc1OC(=O)C1CCCCC1`, the Ratio came to 7.5.

On to `O=C(Oc1cccnc1C(=O)Nc1nccs1)c1ccc(F)c(Br)c1`, for which the Ratio came to 0.74.

As for `O=C(Oc1cccnc1C(=O)Nc1nccs1)c1ccccc1F`, the Ratio is 0.052.

As to `O=C(Cc1ccccc1)Nc1cccnc1C(=O)Nc1nccs1`, the Ratio worked out at 0.49.

In the case of `CC(C)=CCC(=O)Nc1cccnc1C(=O)Nc1nccs1`, the Ratio was 1.71.

As for `O=C(Cc1ccccc1)Oc1cccnc1C(=O)Nc1nccs1`, the Ratio came to 2.7.

On to `CC(C)=CC(=O)Oc1cccnc1C(=O)Nc1nccs1`, for which the Ratio was 5.3.

Turning to `O=C(Oc1cccnc1C(=O)Nc1nccs1)c1ccccc1I`, the Ratio came out at 1.5.

As to `O=C(Nc1cccnc1C(=O)Nc1nccs1)c1ccc(F)cc1`, the Ratio is under 0.0136.

Consider `CC(C)=CC(=O)Nc1cccnc1C(=O)Nc1nccs1`, for which the Ratio is 0.29.

Consider `O=C(Nc1nccs1)c1ncccc1O`, for which the Ratio was found to be 0.38.

`CC(C)(C)C(=O)Nc1cccnc1C(=O)Nc1nccs1`: the Ratio is 1.59.

On to `COc1ccccc1/C=C/C(=O)Oc1cccnc1C(=O)Nc1nccs1`, for which the Ratio came out at 0.21.

For `COc1ccccc1C(=O)Oc1cccnc1C(=O)Nc1nccs1`, the Ratio was 3.1.

`O=C(Nc1cccnc1C(=O)Nc1nccs1)c1cccc(F)c1`: the Ratio is under 0.0071.

`C/C=C(\C)C(=O)Oc1cccnc1C(=O)Nc1nccs1`: the Ratio amounted to 11.

Turning to `O=C(Nc1nccs1)c1ncccc1NC(=O)C1CCCCC1`, the Ratio is under 0.0087.

As to `CC(C)=CCCC(=O)Nc1cccnc1C(=O)Nc1nccs1`, the Ratio came out at 2.

The next assay concerns the target T2, Methionine aminopeptidase 1 (Saccharomyces cerevisiae S288c, UniProt Q01662).
T2 sequence (Q01662 whole entry): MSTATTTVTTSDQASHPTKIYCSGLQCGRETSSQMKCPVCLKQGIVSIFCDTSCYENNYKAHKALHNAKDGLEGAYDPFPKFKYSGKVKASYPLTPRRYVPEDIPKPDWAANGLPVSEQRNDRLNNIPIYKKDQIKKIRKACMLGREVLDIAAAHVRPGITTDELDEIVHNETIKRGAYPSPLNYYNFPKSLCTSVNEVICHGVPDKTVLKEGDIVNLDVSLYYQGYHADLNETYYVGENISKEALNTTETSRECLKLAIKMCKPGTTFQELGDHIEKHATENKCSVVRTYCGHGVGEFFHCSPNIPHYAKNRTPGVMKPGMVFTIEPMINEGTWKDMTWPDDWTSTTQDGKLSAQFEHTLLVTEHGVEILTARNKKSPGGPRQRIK
Briefly: Inhibitory activity against type I methionine aminopeptidase from Saccharomyces cerevisiae. In short, it runs like this:
as §1
On to `O=C(Oc1cccnc1C(=O)Nc1nccs1)c1cccc(F)c1`, for which the pIC50 is under 4.00.

Regarding `CCC(=O)Nc1cccnc1C(=O)Nc1nccs1`, the pIC50 is 6.46.

Consider `CC(C)COC(=O)Nc1cccnc1C(=O)Nc1nccs1`, for which the pIC50 is 4.27.

In turn, `O=C(Nc1nccs1)c1ncccc1OC(=O)C1CCCCC1` had a pIC50 of 6.49.

In turn, `CCCC[C@@H](N)[C@H](O)C(=O)N[C@@H](C)C(=O)N[C@@H](CC(C)C)C(=O)OC` had a pIC50 of 4.02.

`O=C(Oc1cccnc1C(=O)Nc1nccs1)c1ccc(F)c(Br)c1` gave a pIC50 of 5.47.

`O=C(Oc1cccnc1C(=O)Nc1nccs1)c1ccccc1F` showed a pIC50 of 4.80.

In turn, `O=C(Cc1ccccc1)Nc1cccnc1C(=O)Nc1nccs1` had a pIC50 of 6.09.

For `CC(C)=CCC(=O)Nc1cccnc1C(=O)Nc1nccs1`, the negative-log IC50 (pIC50) is 6.85.

The molecule `O=C(Cc1ccccc1)Oc1cccnc1C(=O)Nc1nccs1` had a pIC50 of 6.70.

On to `CC(C)=CC(=O)Oc1cccnc1C(=O)Nc1nccs1`, for which the pIC50 is 6.31.

The molecule `O=C(Oc1cccnc1C(=O)Nc1nccs1)c1ccccc1I` gave a pIC50 of 6.05.

Turning to `O=C(Nc1cccnc1C(=O)Nc1nccs1)c1ccc(F)cc1`, the pIC50 was under 4.00.

Molecule `CC(C)=CC(=O)Nc1cccnc1C(=O)Nc1nccs1` showed a pIC50 of 6.11.

As to `O=C(Nc1nccs1)c1ncccc1O`, the pIC50 is 5.31.

`CC(C)(C)C(=O)Nc1cccnc1C(=O)Nc1nccs1`: the pIC50 is 6.47.

The molecule `COc1ccccc1/C=C/C(=O)Oc1cccnc1C(=O)Nc1nccs1` had a pIC50 of 5.00.

As to `COc1ccccc1C(=O)Oc1cccnc1C(=O)Nc1nccs1`, the negative-log IC50 (pIC50) is 6.26.

On to `O=C(Nc1cccnc1C(=O)Nc1nccs1)c1cccc(F)c1`, for which the pIC50 was under 4.00.

Molecule `C/C=C(\C)C(=O)Oc1cccnc1C(=O)Nc1nccs1` had a pIC50 of 6.41.

For the molecule `O=C(Nc1nccs1)c1ncccc1NC(=O)C1CCCCC1`, the pIC50 was under 4.00.

In turn, `CC(C)=CCCC(=O)Nc1cccnc1C(=O)Nc1nccs1` showed a pIC50 of 6.51.

The record behind these values is ChEMBL document CHEMBL1145806, “Discovery and structural modification of inhibitors of methionine aminopeptidases from Escherichia coli and Saccharomyces cerevisiae” (J Med Chem, 2003).
